Holding throughout (format): cell-based
Test [1] concerns the target Mitogen-activated protein kinase kinase kinase kinase 4 (Homo sapiens, UniProt O95819). Nature of the test: Inhibition of ZC1/HGK Lys1 labeling site in human A-375 cells at 5 uM by KiNativ Profiling analysis relative to control.
Test [2] has as its target Tyrosine-protein kinase ABL2 (Homo sapiens, UniProt P42684). Nature of the test: Inhibition of ARG Lys1 labeling site in human A-375 cells at 5 uM by KiNativ Profiling analysis relative to control. The method in brief: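 Intact A375 melanoma cells were treated with compound at 5 or 0.5 μM, then lysed. Lysate kinases were labeled with a lysine-reactive ATP or ADP-biotin probe (KiNativ). Inhibition is read as protection of each kinase labeling site from probe labeling.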

The target of test [3] is Serine/threonine-protein kinase Nek7 (Homo sapiens) (UniProt Q8TDX7). The experiment in a line: Inhibition of NEK7 Lys2 labeling site in human A-375 cells at 5 uM by KiNativ Profiling analysis relative to control.
Sequence of Serine/threonine-protein kinase Nek7 (Homo sapiens) (Q8TDX7 whole entry, looked up): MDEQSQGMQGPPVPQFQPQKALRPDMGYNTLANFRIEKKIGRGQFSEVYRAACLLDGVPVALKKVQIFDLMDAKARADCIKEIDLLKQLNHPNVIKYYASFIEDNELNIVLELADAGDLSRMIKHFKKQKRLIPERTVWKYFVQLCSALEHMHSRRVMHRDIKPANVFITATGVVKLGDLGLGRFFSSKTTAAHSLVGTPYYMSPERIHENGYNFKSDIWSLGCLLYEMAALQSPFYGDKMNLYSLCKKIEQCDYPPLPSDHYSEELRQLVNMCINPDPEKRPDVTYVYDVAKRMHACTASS
Test [4] addresses T1, Mitogen-activated protein kinase kinase kinase 3 (Homo sapiens) (UniProt Q99759).
T1 sequence (whole entry): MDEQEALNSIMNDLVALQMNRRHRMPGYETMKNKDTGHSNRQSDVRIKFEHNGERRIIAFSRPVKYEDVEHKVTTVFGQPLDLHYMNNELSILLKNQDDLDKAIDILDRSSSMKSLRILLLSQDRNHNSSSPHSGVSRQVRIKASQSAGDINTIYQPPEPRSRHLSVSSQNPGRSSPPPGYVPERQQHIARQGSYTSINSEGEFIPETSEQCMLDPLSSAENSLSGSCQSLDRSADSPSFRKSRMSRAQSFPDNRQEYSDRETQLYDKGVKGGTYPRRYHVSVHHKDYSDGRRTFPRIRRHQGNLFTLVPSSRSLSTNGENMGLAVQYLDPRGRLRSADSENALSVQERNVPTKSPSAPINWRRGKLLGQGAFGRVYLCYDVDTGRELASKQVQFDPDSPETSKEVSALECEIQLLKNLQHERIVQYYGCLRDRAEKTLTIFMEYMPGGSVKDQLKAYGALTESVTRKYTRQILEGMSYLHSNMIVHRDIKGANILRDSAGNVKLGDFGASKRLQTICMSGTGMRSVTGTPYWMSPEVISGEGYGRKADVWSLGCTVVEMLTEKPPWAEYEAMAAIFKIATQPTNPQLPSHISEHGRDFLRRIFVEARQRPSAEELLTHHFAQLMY
The experiment in a line: Inhibition of MAP3K3 Lys1 labeling site in human A-375 cells at 0.5 uM by KiNativ Profiling analysis relative to control.

In test [5] the target is T2, Serine/threonine-protein kinase Nek9 (Homo sapiens) (UniProt Q8TD19).
T2 sequence (whole entry): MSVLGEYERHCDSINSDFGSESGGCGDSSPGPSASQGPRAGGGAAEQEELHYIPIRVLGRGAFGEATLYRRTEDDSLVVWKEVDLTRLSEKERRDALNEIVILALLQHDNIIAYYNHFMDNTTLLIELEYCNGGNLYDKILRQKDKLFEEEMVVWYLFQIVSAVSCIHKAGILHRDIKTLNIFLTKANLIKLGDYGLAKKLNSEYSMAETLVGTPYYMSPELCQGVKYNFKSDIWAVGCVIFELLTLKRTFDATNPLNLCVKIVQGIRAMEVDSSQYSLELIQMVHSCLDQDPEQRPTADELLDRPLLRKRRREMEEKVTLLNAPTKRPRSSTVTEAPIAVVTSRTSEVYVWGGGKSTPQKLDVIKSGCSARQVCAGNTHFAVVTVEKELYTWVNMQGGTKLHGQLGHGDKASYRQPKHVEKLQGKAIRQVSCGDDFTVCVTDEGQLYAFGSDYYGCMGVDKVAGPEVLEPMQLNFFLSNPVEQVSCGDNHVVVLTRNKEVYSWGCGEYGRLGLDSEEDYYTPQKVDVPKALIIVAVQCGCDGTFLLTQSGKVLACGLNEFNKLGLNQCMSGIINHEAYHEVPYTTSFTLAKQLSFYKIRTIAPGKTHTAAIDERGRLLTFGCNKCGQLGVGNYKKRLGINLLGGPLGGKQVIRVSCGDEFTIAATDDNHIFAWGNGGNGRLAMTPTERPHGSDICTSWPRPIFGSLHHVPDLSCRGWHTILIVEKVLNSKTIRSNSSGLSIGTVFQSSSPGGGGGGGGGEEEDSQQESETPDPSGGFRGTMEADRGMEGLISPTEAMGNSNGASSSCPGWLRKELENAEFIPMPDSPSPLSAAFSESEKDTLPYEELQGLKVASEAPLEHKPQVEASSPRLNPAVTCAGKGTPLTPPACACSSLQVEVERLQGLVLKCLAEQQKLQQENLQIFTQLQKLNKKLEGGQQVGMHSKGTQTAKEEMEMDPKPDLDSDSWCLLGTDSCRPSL
The experiment in a line: Inhibition of NEK9 Lys1 labeling site harbouring TEDDSLVVWKEVDLTR in human A-375 cells at 0.5 uM by KiNativ Profiling analysis relative to control.

For test [6], the target named is T3, Serine/threonine-protein kinase STK11 (Homo sapiens) (UniProt Q15831).
T3 sequence (whole entry): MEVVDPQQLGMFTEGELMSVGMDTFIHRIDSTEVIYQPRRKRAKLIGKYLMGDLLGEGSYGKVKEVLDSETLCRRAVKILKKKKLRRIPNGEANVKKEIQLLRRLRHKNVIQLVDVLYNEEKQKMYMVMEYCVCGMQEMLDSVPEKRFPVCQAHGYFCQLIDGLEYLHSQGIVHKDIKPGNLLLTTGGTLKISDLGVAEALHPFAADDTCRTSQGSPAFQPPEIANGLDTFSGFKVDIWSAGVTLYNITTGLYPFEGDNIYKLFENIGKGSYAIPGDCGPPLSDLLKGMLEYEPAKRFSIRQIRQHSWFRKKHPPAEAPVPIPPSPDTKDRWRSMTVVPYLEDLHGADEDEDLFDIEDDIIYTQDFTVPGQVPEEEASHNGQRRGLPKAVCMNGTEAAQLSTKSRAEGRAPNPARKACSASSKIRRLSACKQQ
Nature of the test: Inhibition of LKB1 Lys2 labeling site in human A-375 cells at 0.05 uM by KiNativ Profiling analysis relative to control.

Sequence of Mitogen-activated protein kinase kinase kinase kinase 4 (O95819 2-1239 limits assumed): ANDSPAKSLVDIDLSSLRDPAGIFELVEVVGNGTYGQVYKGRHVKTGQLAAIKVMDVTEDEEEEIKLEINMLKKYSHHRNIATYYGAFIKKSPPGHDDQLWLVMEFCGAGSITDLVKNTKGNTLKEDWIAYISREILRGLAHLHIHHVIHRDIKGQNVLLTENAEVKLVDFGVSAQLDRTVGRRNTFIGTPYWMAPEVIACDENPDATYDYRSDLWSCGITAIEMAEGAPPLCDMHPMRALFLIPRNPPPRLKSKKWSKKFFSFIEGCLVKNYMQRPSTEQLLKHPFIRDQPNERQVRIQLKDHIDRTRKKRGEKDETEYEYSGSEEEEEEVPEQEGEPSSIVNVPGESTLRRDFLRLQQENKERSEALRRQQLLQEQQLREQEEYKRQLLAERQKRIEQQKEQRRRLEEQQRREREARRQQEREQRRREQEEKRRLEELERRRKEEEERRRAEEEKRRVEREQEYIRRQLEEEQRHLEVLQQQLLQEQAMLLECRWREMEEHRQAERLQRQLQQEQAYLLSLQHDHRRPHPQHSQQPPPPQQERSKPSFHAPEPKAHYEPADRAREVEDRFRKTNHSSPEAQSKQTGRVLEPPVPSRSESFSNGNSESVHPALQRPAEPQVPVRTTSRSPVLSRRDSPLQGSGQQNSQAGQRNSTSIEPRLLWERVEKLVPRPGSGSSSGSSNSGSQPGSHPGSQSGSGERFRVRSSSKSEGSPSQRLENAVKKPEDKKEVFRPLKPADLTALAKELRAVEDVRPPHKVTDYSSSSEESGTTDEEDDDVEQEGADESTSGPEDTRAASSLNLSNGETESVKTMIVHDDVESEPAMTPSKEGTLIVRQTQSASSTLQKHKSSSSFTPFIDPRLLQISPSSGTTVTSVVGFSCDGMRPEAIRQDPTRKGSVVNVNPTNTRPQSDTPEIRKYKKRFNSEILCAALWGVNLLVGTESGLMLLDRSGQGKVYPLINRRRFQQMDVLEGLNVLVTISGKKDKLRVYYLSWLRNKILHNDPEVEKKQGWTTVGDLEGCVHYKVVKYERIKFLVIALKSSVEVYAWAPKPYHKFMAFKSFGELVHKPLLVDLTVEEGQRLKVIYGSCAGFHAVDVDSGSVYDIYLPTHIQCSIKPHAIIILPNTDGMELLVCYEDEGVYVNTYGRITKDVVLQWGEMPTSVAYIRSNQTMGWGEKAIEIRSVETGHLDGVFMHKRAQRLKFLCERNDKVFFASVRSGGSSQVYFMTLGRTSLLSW
Sequence of Tyrosine-protein kinase ABL2 (P42684 whole entry): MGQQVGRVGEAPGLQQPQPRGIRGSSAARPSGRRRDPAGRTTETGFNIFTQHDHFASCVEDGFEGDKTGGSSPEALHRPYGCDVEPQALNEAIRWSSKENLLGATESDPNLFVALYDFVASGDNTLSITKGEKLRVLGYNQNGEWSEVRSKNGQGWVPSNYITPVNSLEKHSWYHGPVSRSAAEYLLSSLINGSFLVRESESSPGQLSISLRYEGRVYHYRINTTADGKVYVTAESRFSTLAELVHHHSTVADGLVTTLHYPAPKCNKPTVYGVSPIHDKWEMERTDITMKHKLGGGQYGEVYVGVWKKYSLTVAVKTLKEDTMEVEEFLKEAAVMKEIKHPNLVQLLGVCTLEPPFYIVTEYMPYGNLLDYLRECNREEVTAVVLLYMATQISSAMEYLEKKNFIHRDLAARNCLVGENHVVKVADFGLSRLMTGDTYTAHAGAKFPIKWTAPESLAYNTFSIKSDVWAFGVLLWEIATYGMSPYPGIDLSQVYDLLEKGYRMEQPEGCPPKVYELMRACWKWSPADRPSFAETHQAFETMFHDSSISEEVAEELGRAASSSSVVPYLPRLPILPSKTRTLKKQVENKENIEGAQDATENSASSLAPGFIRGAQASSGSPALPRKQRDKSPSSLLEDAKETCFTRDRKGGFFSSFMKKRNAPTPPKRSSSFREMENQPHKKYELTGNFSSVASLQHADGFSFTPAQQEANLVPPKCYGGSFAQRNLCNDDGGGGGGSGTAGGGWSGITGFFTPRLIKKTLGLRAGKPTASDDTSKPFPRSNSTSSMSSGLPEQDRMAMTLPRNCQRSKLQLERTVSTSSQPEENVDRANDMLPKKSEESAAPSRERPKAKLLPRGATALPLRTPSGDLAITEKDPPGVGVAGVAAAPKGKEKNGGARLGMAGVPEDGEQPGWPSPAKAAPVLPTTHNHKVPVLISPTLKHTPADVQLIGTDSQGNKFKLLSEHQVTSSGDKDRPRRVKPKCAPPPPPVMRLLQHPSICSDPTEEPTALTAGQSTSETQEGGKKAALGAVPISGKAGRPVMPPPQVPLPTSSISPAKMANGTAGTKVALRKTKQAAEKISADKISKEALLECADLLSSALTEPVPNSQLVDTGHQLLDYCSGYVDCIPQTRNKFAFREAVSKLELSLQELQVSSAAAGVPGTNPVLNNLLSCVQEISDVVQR

What is called inhibition is the drop in the measured response relative to a control, in per cent. In the case of `CCN1CCN(Cc2ccc(NC(=O)c3ccc(C)c(/C=C/c4cnc5[nH]ccc5c4OC)c3)cc2C(F)(F)F)CC1`, the inhibition in test [1] was > 88%; in test [2] it was > 90%; in test [3] it was 3.1%; in test [4], 33.4%; in test [5], -5%; in test [6], 28.3%.

Regarding `CCN1CCN(Cc2ccc(NC(=O)c3ccc(C)c(Oc4ccnc5[nH]ccc45)c3)cc2C(F)(F)F)CC1`, the inhibition in test [1] was 86.4%; in test [2], 86.8%; in test [3], 6.4%; in test [4], 42%; in test [5], -1.5%; in test [6] it was 13.1%.

The values are drawn from ChEMBL document CHEMBL5696442, “Discovery of type II inhibitors of TGFβ-activated kinase 1 (TAK1) and mitogen-activated protein kinase kinase kinase kinase 2 (MAP4K2)” (J Med Chem, 2015).
